For one series, the species on record is Rattus norvegicus. The series is described as follows: Selectivity index, ratio of IC50 for rat MAO-A to IC50 for rat MAO-B. The method, boiled down: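 Ratio of IC50 values from rat brain mitochondrial radioenzymatic assays: MAO-A with [14C]5-HT 5 μM, 30 min, and MAO-B with [14C]PEA 0.5 μM, 10 min. Both after 30 min preincubation with compound at 37 °C.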

The nature of series [1]: Octanol-water partition coefficient, log P by potentiometric titration. The series is classed as physicochemical.
Series [2] can be described thus: Aqueous solubility at pH 3.0 by turbidimetric method. In kind it is physicochemical. The conditions noted are these: aqueous solution. The method in brief: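 DMSO stock of compound added in 2 μL portions, about 10 additions, to 50 mM Tris-HCl pH 7.4 or 50 mM acetate pH 3.0 at room temperature, final DMSO below 5%. Precipitation read as light-scattering absorbance rise at 600-820 nm. Solubility limit taken from a bilinear fit of absorbance against DMSO volume. Three independent assays, mean ± SEM.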

Series [3] can be described thus: Permeability across PAMPA membrane assessed as retention at 2.5 mM by HDM-PAMPA assay. In kind it is ADME. The conditions noted are these: 2500 µM. The method, boiled down:
(§1)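 Hexadecane artificial membrane (0.75 μL per well, applied as 5% v/v in hexane, hexane evaporated) on polycarbonate filters; donor and acceptor in 0.1 M phosphate buffer pH 6.8 with 5% DMSO (iso-pH); 5 h at room temperature, shaking at 75 rpm; quadruplicate. Donor and acceptor concentrations read by UV at λmax. Retention, CA(t)/CD(0) and Pe calculated by the stated equations, τLAG neglected; membrane integrity checked by electrical resistance.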
For orientation: PAMPA measures passive passage across an artificial lipid membrane.

Series [4] can be described thus: Permeability across PAMPA membrane assessed as amount of drug reaching acceptor compartment at 2.5 mM by HDM-PAMPA assay. In kind it is ADME. To be noted: 2500 µM. The method in brief:
as §1

For series [5], the system named is Mus musculus. The series is described as follows: Ex vivo inhibition of MAO-B in C57Bl mouse brain at 3 mg/kg, po or 3 mg/kg, ip after 1 hr by radioenzymatic assay. The series is classed as functional, organism-based. The method in brief:
(§2)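 C57Bl mice (n = 6 per group) dosed orally or intraperitoneally at 3 mg/kg and killed 1 h later. Brains homogenized in 0.1 M phosphate pH 7.40. MAO-A ([14C]5-HT) and MAO-B ([14C]PEA) activities measured by radioenzymatic assay. Mean ± SEM, ANOVA with Dunnett's test.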

In series [6] the test system is Mus musculus. The series is described as follows: Ex vivo inhibition of MAO-A in C57Bl mouse brain at 3 mg/kg, po or 3 mg/kg, ip after 1 hr by radioenzymatic assay. The series is classed as functional, organism-based. The method, boiled down:
as §2

Series [7] concerns Mus musculus. The series is described as follows: Ex vivo inhibition of MAO-B in C57Bl mouse brain at 0.5 mg/kg, po after 1 hr by radioenzymatic assay. The series is classed as functional. Set-up: scale not given: the % may be the effect or the level left. The method in brief:
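C57Bl mice (n = 6 per group) given 0.5 mg/kg orally and killed at 0.5, 1, 2, 4, 8 or 16 h. Brain homogenates in 0.1 M phosphate pH 7.40 assayed radioenzymatically for MAO-B with [14C]PEA. Mean ± SEM, ANOVA with Dunnett's test.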

In the next series the target is T1, Cytochrome P450 1A2 (Homo sapiens, UniProt P05177).
T1 sequence (P05177 whole entry): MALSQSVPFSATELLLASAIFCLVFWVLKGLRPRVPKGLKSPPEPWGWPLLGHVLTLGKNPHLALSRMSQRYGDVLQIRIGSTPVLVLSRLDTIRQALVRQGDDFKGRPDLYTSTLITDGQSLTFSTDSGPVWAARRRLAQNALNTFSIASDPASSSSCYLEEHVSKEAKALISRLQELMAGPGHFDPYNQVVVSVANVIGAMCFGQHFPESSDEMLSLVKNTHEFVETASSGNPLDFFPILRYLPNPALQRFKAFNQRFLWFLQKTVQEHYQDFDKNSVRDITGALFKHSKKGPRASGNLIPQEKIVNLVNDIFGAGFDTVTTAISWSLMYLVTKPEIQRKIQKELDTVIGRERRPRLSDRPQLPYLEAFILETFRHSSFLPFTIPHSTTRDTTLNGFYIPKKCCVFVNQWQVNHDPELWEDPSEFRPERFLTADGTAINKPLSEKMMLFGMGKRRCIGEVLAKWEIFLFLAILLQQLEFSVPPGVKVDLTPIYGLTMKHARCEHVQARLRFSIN
The series is described as follows: Inhibition of human recombinant CYP1A2. The series is classed as ADME. The method in brief:
(§3)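 Recombinant human CYP supersomes were incubated at 37 C in incubation/NADPH regenerating buffer with isoform-specific substrates that turn fluorescent on metabolism. The substrate was 3-cyano-7-ethoxycoumarin for CYP1A2 and 7-methoxy-4-trifluoromethylcoumarin for CYP2C9. Fluorescence was read at the appropriate excitation/emission wavelengths, with a literature inhibitor as positive control in each assay.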

For another series, the target named is Cytochrome P450 2C9 (Homo sapiens, UniProt P11712). The series is described as follows: Inhibition of human recombinant CYP2C9. The series is classed as ADME. The method, boiled down: as §3
Chain of Cytochrome P450 2C9 (P11712 whole entry): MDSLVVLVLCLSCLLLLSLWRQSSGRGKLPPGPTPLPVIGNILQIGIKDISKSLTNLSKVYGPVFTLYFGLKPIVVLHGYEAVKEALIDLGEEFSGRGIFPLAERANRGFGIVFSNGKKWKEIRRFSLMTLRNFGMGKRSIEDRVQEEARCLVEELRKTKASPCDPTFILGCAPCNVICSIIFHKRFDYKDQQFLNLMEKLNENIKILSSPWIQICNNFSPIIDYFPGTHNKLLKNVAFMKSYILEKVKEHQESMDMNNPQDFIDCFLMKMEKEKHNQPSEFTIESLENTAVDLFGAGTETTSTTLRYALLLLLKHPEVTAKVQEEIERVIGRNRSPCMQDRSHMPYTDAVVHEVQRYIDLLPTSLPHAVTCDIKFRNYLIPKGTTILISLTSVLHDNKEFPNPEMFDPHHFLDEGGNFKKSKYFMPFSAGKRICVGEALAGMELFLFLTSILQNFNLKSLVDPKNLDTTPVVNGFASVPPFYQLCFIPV
The next series has as its target Cytochrome P450 2C19 (Homo sapiens, UniProt P33261). The series is described as follows: Inhibition of human recombinant CYP2C19. The series is classed as ADME. The method, boiled down:
(§4)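 Human recombinant CYP supersomes incubated at 37 °C with compound in NADPH-regenerating buffer, with fluorogenic substrates: 3-cyano-7-ethoxycoumarin for CYP2C19, […] for CYP3A4. Fluorescence read on a plate reader. Known isoform inhibitors run as positive controls in every assay.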

In another series the target is Cytochrome P450 2D6 (Homo sapiens, UniProt P10635). The series is described as follows: Inhibition of human recombinant CYP2D6. In kind it is ADME. The method in brief:
(§5)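 Human recombinant CYP isoenzymes (supersomes) were incubated at 37 C with the test compound in incubation/NADPH-regenerating buffer plus a fluorogenic substrate. The substrate was 3-[2-(N,N-diethyl-N-methylammonium)ethyl]-7-methoxy-4-methylcoumarin for CYP2D6 and 7-methoxy-4-phenylcoumarin for CYP2E1. Fluorescent product was read at isoform-appropriate wavelengths, with a literature inhibitor as positive control. IC50 came from nonlinear regression of at least seven concentrations, each in duplicate.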

Another series deals with Cytochrome P450 2E1 (Homo sapiens, UniProt P05181). The series is described as follows: Inhibition of human recombinant CYP2E1. The series is classed as ADME. The method in brief: as §5
Chain of Cytochrome P450 2E1 (P05181 whole entry): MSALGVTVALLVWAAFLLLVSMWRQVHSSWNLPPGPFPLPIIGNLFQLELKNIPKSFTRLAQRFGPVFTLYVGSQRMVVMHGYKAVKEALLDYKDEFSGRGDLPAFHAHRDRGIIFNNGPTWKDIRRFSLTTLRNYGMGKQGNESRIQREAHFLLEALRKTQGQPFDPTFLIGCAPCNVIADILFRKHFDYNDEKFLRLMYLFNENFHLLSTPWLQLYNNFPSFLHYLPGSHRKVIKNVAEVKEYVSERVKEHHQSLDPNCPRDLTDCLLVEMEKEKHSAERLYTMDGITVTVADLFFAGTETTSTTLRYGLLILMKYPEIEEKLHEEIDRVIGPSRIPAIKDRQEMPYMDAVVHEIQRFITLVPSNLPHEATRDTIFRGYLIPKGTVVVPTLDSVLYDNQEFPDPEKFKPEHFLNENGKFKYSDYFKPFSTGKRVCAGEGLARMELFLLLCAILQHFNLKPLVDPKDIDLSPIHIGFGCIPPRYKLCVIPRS
Another series deals with Cytochrome P450 3A4 (Homo sapiens, UniProt P08684). The series is described as follows: Inhibition of human recombinant CYP3A4. The series is classed as ADME. The method, boiled down: as §4
Chain of Cytochrome P450 3A4 (P08684 whole entry): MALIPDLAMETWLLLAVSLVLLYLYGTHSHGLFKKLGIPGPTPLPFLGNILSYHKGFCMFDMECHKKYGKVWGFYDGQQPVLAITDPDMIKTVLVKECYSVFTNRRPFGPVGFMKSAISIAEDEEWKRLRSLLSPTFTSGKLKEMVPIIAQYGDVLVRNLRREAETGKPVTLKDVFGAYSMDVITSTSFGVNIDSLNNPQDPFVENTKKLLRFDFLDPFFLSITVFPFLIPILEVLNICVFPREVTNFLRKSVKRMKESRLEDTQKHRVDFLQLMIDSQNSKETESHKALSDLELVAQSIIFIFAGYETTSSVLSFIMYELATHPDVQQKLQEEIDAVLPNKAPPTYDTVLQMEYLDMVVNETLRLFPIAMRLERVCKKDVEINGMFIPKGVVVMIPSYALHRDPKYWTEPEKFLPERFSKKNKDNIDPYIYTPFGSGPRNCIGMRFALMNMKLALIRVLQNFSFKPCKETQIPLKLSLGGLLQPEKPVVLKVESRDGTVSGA
Series [8] addresses Amine oxidase [flavin-containing] B (Homo sapiens) (UniProt P27338). The series is described as follows: Inhibition of MAO-B in human platelet rich plasma by radioenzymatic assay.

Broadly, the logP is a log measure of how a compound divides between an organic and an aqueous phase. The term solubility (kinetic) denotes the concentration staying in solution when a stock, usually in DMSO, is diluted into the medium. In general, IC50 refers to the concentration that gives 50% inhibition.

The source made the active and inactive calls. The calls are words filed in the database; no cut-off is given here.

Chain of Cytochrome P450 2C19 (P33261 whole entry, canonical isoform): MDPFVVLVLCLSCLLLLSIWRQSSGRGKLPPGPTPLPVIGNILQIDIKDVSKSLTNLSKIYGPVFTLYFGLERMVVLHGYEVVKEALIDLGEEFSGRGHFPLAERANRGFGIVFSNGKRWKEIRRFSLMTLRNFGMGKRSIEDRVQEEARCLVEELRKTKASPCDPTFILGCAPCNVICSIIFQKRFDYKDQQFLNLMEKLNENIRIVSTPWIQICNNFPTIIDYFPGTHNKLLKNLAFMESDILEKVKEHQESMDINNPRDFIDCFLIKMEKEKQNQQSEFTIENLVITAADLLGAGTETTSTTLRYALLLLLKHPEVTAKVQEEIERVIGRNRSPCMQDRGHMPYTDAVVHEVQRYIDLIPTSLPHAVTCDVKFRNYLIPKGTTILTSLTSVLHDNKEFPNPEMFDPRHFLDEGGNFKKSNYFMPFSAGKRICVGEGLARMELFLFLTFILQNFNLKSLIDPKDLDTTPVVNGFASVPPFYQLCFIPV
Chain of Cytochrome P450 2D6 (P10635 whole entry, canonical isoform): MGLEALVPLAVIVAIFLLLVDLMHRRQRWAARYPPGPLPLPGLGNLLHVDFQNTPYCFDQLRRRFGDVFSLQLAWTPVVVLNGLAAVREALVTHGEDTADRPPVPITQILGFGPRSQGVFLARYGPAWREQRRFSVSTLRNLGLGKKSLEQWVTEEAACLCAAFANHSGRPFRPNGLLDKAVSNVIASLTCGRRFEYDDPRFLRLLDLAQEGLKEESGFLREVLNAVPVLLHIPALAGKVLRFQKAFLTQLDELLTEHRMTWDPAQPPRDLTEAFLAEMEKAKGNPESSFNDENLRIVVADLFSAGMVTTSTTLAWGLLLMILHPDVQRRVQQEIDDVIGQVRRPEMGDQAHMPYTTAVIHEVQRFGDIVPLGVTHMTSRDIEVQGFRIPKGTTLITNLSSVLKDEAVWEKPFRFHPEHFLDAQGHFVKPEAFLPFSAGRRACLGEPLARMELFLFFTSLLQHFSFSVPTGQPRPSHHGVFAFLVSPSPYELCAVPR
Chain of Amine oxidase [flavin-containing] B (Homo sapiens) (P27338 whole entry, looked up): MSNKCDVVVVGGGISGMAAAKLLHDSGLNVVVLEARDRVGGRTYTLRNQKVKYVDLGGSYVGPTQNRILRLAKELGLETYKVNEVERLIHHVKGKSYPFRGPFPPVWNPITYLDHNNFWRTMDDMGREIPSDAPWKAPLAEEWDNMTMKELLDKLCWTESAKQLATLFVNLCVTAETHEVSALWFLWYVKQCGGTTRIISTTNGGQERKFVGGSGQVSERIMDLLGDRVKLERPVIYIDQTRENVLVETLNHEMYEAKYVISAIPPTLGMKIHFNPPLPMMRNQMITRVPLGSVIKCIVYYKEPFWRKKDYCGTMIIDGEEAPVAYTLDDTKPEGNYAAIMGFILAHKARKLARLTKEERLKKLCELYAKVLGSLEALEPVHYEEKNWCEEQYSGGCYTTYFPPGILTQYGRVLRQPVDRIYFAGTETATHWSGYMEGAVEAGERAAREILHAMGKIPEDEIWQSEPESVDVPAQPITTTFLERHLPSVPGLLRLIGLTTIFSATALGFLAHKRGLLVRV

For `CNCc1cc(=O)oc2cc(OCc3cccc(Cl)c3)ccc12.CS(=O)(=O)O`, in the series filed under Rattus norvegicus, the Ratio IC50 is 457. The same compound gave a logP in series [1] of 2.49. The compound also gave a kinetic solubility in [2] of 2820 µg/mL. For the same compound, the permeability in series [3] was found to be 10%; in series [4], 33.8%. The outcome with Mus musculus [5] was Active. In addition, in the series on Mus musculus [6], the outcome was inactive. Moreover, the Activity in the series on Mus musculus [7] is recorded as 86%. Besides, the IC50 on Cytochrome P450 1A2, on Cytochrome P450 2C9, at Cytochrome P450 2C19, at Cytochrome P450 2D6, at Cytochrome P450 2E1 and at Cytochrome P450 3A4 was above 5 µM throughout. The compound further had an IC50 in series [8] of 0.003 µM.
